# Tests used:
# [1] = target: T1, NAD-dependent protein deacetylase sirtuin-2 (Homo sapiens, UniProt Q8IXJ6); assay: (§1) Inhibition of recombinant human C-terminal His-tagged SIRT2 (50 to 389 end residues) expressed in Escherichia coli using p53 derived (379 to 382 residues) fluorogenic peptide substrate RHKK(Ac)-AMC preincubated for 10 mins followed by substrate addition in presence of NAD+ by fluorescence assay
# T1 sequence (Q8IXJ6 whole entry): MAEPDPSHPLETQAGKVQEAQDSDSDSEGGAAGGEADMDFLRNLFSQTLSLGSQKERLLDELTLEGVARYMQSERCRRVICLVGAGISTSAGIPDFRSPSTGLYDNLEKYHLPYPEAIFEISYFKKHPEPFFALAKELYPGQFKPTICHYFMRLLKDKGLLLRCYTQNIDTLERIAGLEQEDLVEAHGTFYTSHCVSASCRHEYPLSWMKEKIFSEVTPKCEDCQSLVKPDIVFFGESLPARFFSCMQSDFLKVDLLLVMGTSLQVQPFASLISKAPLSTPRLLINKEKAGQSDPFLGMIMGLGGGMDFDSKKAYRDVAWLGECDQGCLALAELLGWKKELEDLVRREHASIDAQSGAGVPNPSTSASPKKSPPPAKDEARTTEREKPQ
# Method in brief: (§2)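 Two-step fluorogenic assay with p53 379–382 RHKK(Ac)-AMC. Compound (from 10 mM DMSO stock) preincubated ~10 min with human SIRT before substrate addition. Developer then releases fluorophore, read at ex 360/em 460 nm.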
# [2] = target: T2, NAD-dependent protein deacetylase sirtuin-2 (Homo sapiens) (UniProt Q8IXJ6); assay: as §1, with “coli at 10 uM” for “coli”, “assay relative to control” for “assay”; method in brief: as §2
# T2 sequence (whole entry): T1 sequence (Q8IXJ6 whole entry)
IC50 [1] [µM],inhibition [2] [%],SMILES
6.03,69,COc1ccc2ccccc2c1Cn1cnc2sc3c(c2c1=O)CCC(NCc1cccs1)C3 (stereo not given)
1.27,94,O=c1c2c3c(sc2ncn1Cc1cccc2cccnc12)CC(NCc1ccc(Cl)cc1)CC3 (stereo not given)
7.59,75,COc1ccc(CNC2CCc3c(sc4ncn(Cc5cccc6ccccc56)c(=O)c34)C2)cn1 (stereo not given)
3.58,92,O=c1c2c3c(sc2ncn1Cc1cccc2ccccc12)CC(NCc1ccncc1)CC3 (stereo not given)
0.97,90,O=c1c2c3c(sc2ncn1Cc1cccc2cccnc12)CC(Nc1ccc(F)cc1)CC3 (stereo not given)
13.4,69,COc1cccc(CNC2CCc3c(sc4ncn(Cc5ccccc5OC)c(=O)c34)C2)c1 (stereo not given)
9.57,80,O=c1c2c3c(sc2ncn1Cc1cccc2ccccc12)CC(NCCc1cccnc1)CC3 (stereo not given)
10.2,76,COc1ccc(CNC2CCc3c(sc4ncn(Cc5ccc6ccccc6c5)c(=O)c34)C2)cn1 (stereo not given)
5.61,85,COc1ccccc1CNC1CCc2c(sc3ncn(Cc4cccc5cccnc45)c(=O)c23)C1 (stereo not given)
4.25,78,Cc1ccc(NC2CCc3c(sc4ncn(Cc5cccc6cccnc56)c(=O)c34)C2)cc1 (stereo not given)
8.68,77,O=c1c2c3c(sc2ncn1Cc1ccc2ccccc2c1)CC(NCCc1cccnc1)CC3 (stereo not given)
1.74,93,O=c1c2c3c(sc2ncn1Cc1cccc(-c2ccccc2)c1)CC(NC1CCOCC1)CC3 (stereo not given)
6.94,80,Cc1noc(C)c1CNC1CCc2c(sc3ncn(Cc4cccc5cccnc45)c(=O)c23)C1 (stereo not given)
1.65,97,COc1ccc2ccccc2c1Cn1cnc2sc3c(c2c1=O)CCC(NCC1CCCCC1)C3 (stereo not given)
16.3,70,COc1ccccc1Cn1cnc2sc3c(c2c1=O)CCC(NC1CCc2ccccc21)C3 (stereo not given)
1.72,94,O=c1c2c3c(sc2ncn1Cc1cccc2cccnc12)CC(NCc1cccc(F)c1)CC3 (stereo not given)
1.83,95,COc1ccc(CNC2CCc3c(sc4ncn(Cc5cccc6cccnc56)c(=O)c34)C2)cc1 (stereo not given)
2.92,91,O=c1c2c3c(sc2ncn1Cc1cccc2cccnc12)CC(NCc1cccnc1)CC3 (stereo not given)
10.4,75,COc1ccccc1Cn1cnc2sc3c(c2c1=O)CCC(NCc1ccccc1)C3 (stereo not given)
1.18,99,COc1ccc2ccccc2c1Cn1cnc2sc3c(c2c1=O)CCC(NC1CCCC1)C3 (stereo not given)
5.53,87,O=c1c2c3c(sc2ncn1Cc1ccc2ccccc2c1)CC(NCC1CCCCC1)CC3 (stereo not given)
2.58,91,O=c1c2c3c(sc2ncn1Cc1cccc(-c2ccccc2)c1)CC(NCC1CCOC1)CC3 (stereo not given)
12.5,67,O=c1c2c3c(sc2ncn1Cc1cccc2ccccc12)CC(NCC1CCCO1)CC3 (stereo not given)
2.56,88,O=c1c2c3c(sc2ncn1Cc1cccc2cccnc12)CC(NCc1cccs1)CC3 (stereo not given)

IC50 [1] [µM],inhibition [2] [%],SMILES
2.93,94,COc1ccc2ccccc2c1Cn1cnc2sc(CCNCc3ccncc3)c(C)c2c1=O
5.49,80,O=c1c2c3c(sc2ncn1Cc1cccc2cccnc12)CC(NC1CCCc2ccccc21)CC3 (stereo not given)
2.43,94,O=c1c2c3c(sc2ncn1Cc1cccc2cccnc12)CC(NCC1CCCCC1)CC3 (stereo not given)
4.2,85,Cc1nn(C)c(C)c1CNC1CCc2c(sc3ncn(Cc4cccc5ccccc45)c(=O)c23)C1 (stereo not given)
3.68,83,O=c1c2c3c(sc2ncn1Cc1cccc2cccnc12)CC(NCc1ccncc1)CC3 (stereo not given)
3.36,89,COc1ccc(CNCCc2sc3ncn(Cc4c(OC)ccc5ccccc45)c(=O)c3c2C)cc1
2.61,87,O=c1c2c3c(sc2ncn1Cc1cccc2cccnc12)CC(NCc1ccccn1)CC3 (stereo not given)
1.2,95,COc1ccc2ccccc2c1Cn1cnc2sc3c(c2c1=O)CCC(NCc1ccncc1)C3 (stereo not given)
3.14,77,O=c1c2c3c(sc2ncn1Cc1cccc(-c2ccccc2)c1)CC(NCCN1CCOCC1)CC3 (stereo not given)
3.09,91,O=c1c2c3c(sc2ncn1Cc1cccc2cccnc12)CC(NC1CCc2ccccc21)CC3 (stereo not given)
3.14,92,O=c1c2c3c(sc2ncn1Cc1ccc2ccccc2c1)CC(NCc1ccncc1)CC3 (stereo not given)
1.85,85,Cc1noc(C)c1CNC1CCc2c(sc3ncn(Cc4cccc5ccccc45)c(=O)c23)C1 (stereo not given)
9.6,72,O=c1c2c3c(sc2ncn1Cc1ccc2ccccc2c1)CC(NCCc1ccncc1)CC3 (stereo not given)
13.1,71,O=c1c2c3c(sc2ncn1Cc1ccc2ccccc2c1)CC(NCC1CCCO1)CC3 (stereo not given)
2.15,93,COc1ccc2ccccc2c1Cn1cnc2sc(CCNCc3cccnc3)c(C)c2c1=O
3.78,77,O=c1c2c3c(sc2ncn1Cc1cccc(-c2ccccc2)c1)CC(NCCN1CCCC1)CC3 (stereo not given)
2.84,88,O=c1c2c3c(sc2ncn1Cc1cccc2cccnc12)CC(NCc1cccc(Cl)c1)CC3 (stereo not given)
7.68,81,O=c1c2c3c(sc2ncn1Cc1cccc2ccccc12)CC(NCc1ccccn1)CC3 (stereo not given)
2.65,90,COc1ccc(CNC2CCc3c(sc4ncn(Cc5cccc6cccnc56)c(=O)c34)C2)cn1 (stereo not given)
1.9,90,COc1ccc2ccccc2c1Cn1cnc2sc3c(c2c1=O)CCC(NCC1CCCO1)C3 (stereo not given)
4.16,80,O=c1c2c3c(sc2ncn1Cc1cccc2cccnc12)CC(NCc1ccco1)CC3 (stereo not given)
5.3,88,O=c1c2c3c(sc2ncn1Cc1ccc2ccccc2c1)CC(NCc1cncnc1)CC3 (stereo not given)
2.5,93,O=c1c2c3c(sc2ncn1Cc1cccc2cccnc12)CC(NCc1ccccc1)CC3 (stereo not given)
1.9,83,COc1ccc(CNC2CCc3c(sc4ncn(Cc5c(OC)ccc6ccccc56)c(=O)c34)C2)cn1 (stereo not given)

IC50 [1] [µM],inhibition [2] [%],SMILES
5.79,75,O=c1c2c3c(sc2ncn1Cc1cccc2ccccc12)CC(NCCc1ccncc1)CC3 (stereo not given)
10.3,66,COc1ccc2ccccc2c1Cn1cnc2sc3c(c2c1=O)CCC(NCCc1cccnc1)C3 (stereo not given)
4.07,73,COc1ccc2ccccc2c1Cn1cnc2sc3c(c2c1=O)CCC(NCc1cccc(F)c1)C3 (stereo not given)
9.59,72,COc1ccccc1CNC1CCc2c(sc3ncn(Cc4ccccc4OC)c(=O)c23)C1 (stereo not given)
8.67,81,O=c1c2c3c(sc2ncn1Cc1ccc2ccccc2c1)CC(NCc1ccccn1)CC3 (stereo not given)
5.85,81,O=c1c2c3c(sc2ncn1Cc1cccc2cccnc12)CC(NCCC1CCCCC1)CC3 (stereo not given)
1.11,96,COc1ccc2ccccc2c1Cn1cnc2sc3c(c2c1=O)CCC(NC1CCOCC1)C3 (stereo not given)
3.12,83,COc1ccc2ccccc2c1Cn1cnc2sc3c(c2c1=O)CCC(NCc1ccccn1)C3 (stereo not given)
2.75,95,COc1ccc2ccccc2c1Cn1cnc2sc3c(c2c1=O)CCC(NCCc1ccncc1)C3 (stereo not given)
1.52,98,O=c1c2c3c(sc2ncn1Cc1cccc(-c2ccccc2)c1)CC(NC1CCCC1)CC3 (stereo not given)
7.43,87,Cc1nn(C)c(C)c1CNC1CCc2c(sc3ncn(Cc4ccc5ccccc5c4)c(=O)c23)C1 (stereo not given)
6.03,85,COc1ccc2ccccc2c1Cn1cnc2sc3c(c2c1=O)CCC(NCC1CCOC1)C3 (stereo not given)
5.24,78,COc1ccc2ccccc2c1Cn1cnc2sc3c(c2c1=O)CCC(NCc1ccco1)C3 (stereo not given)
7.61,70,O=c1c2c3c(sc2ncn1Cc1cccc2ccccc12)CC(NCc1ccco1)CC3 (stereo not given)
4,87,COc1ccc2ccccc2c1Cn1cnc2sc3c(c2c1=O)CCC(NCc1c(C)noc1C)C3 (stereo not given)
6.45,86,O=c1c2c3c(sc2ncn1Cc1cccc2ccccc12)CC(NCc1cncnc1)CC3 (stereo not given)
11.7,72,O=c1c2c3c(sc2ncn1Cc1ccc2ccccc2c1)CC(NCc1ccco1)CC3 (stereo not given)
5.11,94,COc1ccc2ccccc2c1Cn1cnc2sc3c(c2c1=O)CCC(NCc1c(C)nn(C)c1C)C3 (stereo not given)
4.22,75,COc1ccccc1CNC1CCc2c(sc3ncn(Cc4ccc5ccccc5c4)c(=O)c23)C1 (stereo not given)
5.45,71,O=c1c2c3c(sc2ncn1Cc1ccc2ccccc2c1)CC(NCc1ccccc1)CC3 (stereo not given)
3.2,78,COc1ccc(CNC2CCc3c(sc4ncn(Cc5cccc6ccccc56)c(=O)c34)C2)cc1 (stereo not given)
2.48,82,COc1ccc(NC2CCc3c(sc4ncn(Cc5cccc6cccnc56)c(=O)c34)C2)cc1 (stereo not given)

# From ChEMBL document CHEMBL4004822, “Thienopyrimidinone Based Sirtuin-2 (SIRT2)-Selective Inhibitors Bind in the Ligand Induced Selectivity Pocket” (J Med Chem, 2017)
